Results as given in BindingDB's records for doi:10.1016/j.ejmech.2017.02.062 (Padmashri Vikhe Patil College of Arts, 2017).

molecular target: T1, Retinoblastoma-associated protein (Homo sapiens, UniProt P06400); assay: ChEBML_1684306
T1 sequence (P06400 whole entry): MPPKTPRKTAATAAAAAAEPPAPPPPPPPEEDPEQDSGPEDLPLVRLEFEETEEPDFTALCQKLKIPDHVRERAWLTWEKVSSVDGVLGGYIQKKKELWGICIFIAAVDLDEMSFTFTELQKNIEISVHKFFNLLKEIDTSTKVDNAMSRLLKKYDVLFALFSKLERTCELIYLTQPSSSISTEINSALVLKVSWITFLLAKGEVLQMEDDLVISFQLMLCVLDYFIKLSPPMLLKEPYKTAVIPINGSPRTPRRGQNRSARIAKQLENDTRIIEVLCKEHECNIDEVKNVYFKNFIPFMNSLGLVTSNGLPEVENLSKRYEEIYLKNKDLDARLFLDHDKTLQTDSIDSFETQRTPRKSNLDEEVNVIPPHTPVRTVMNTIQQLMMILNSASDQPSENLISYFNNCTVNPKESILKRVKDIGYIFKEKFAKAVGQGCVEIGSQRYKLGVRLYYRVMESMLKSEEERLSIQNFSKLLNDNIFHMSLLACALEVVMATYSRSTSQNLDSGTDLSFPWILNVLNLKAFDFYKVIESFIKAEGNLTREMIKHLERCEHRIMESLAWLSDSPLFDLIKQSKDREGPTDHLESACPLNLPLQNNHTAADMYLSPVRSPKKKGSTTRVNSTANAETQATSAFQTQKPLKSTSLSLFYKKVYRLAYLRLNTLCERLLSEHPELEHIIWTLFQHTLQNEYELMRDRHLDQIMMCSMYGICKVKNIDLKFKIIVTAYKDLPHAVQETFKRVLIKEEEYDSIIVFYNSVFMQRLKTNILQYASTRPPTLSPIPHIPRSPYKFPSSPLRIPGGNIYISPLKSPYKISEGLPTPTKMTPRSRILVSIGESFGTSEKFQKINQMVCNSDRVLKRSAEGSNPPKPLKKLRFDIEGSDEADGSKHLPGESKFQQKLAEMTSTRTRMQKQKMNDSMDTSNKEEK

Row | SMILES | IC50 [µM]
1 | c1ccc2c3c([nH]c2c1)C(NC1CCCCC1)CCC3 (stereo not drawn) | 15
2 | c1ccc2c3c([nH]c2c1)C(NC1CCCC1)CCC3 (stereo not drawn) | 10
3 | O=S(=O)(NC1CCCc2c1[nH]c1ccccc21)c1ccc(F)cc1 (stereo not drawn) | 9.2
4 | N#Cc1ccc(S(=O)(=O)NC2CCCc3c2[nH]c2ccccc32)cc1 (stereo not drawn) | > 100
5 | c1ccc2c3c([nH]c2c1)CC(NC1CCCC1)CC3 (stereo not drawn) | 10
6 | CC1CCC(NC2CCc3c([nH]c4ccccc34)C2)C1 (stereo not drawn) | 17.3
7 | c1ccc2c3c([nH]c2c1)CC(NC1CCOCC1)CC3 (stereo not drawn) | > 100
8 | O=S(=O)(NC1CCc2c([nH]c3ccccc23)C1)c1ccc(F)cc1 (stereo not drawn) | 9.5
9 | Cc1ccc2[nH]c3c(c2c1)CCC(NC1CCC(C)C1)C3 (stereo not drawn) | 2
10 | Cc1ccc2[nH]c3c(c2c1)CCC(NCc1ccccc1)C3 (stereo not drawn) | 2.2
11 | CC1CCC(NC2CCCc3c2[nH]c2ccc([N+](=O)[O-])cc32)C1 (stereo not drawn) | 4.81
12 | Cc1ccc(CNC2CCc3c(n(C)c4ccccc34)C2)cc1 (stereo not drawn) | 3.5
13 | O=S(=O)(NC1CCCc2c1[nH]c1ccccc21)c1cccnc1 (stereo not drawn) | > 100
14 | c1ccc2c3c([nH]c2c1)CC(NC1CCCCC1)CC3 (stereo not drawn) | 11
15 | Cc1ccc(CNC2CCc3c([nH]c4ccc(C)cc34)C2)cc1 (stereo not drawn) | 2.9

More lines, now with the values ahead:

Row | IC50 [µM] | SMILES
16 | > 100 | N#Cc1ccc(S(=O)(=O)NC2CCc3c([nH]c4ccccc34)C2)cc1 (stereo not drawn)
17 | > 100 | COc1cccc(C(=O)NC2CCc3c([nH]c4ccccc34)C2)c1 (stereo not drawn)
18 | > 100 | O=C(NC1CCc2c([nH]c3ccccc23)C1)c1ccccc1F (stereo not drawn)
19 | 6.92 | c1ccc(CNC2CCc3c([nH]c4ccccc34)C2)cc1 (stereo not drawn)
20 | > 100 | O=S(=O)(NC1CCc2c([nH]c3ccccc23)C1)c1cccnc1 (stereo not drawn)
21 | 100 | O=C(NC1CCc2c([nH]c3ccccc23)C1)c1cccc(F)c1 (stereo not drawn)
22 | 4.1 | Cc1ccc(CNC2CCc3c([nH]c4ccccc34)C2)cc1 (stereo not drawn)

molecular target: T1, Retinoblastoma-associated protein; assay: Inhibition of retinoblastoma protein phosphorylation in human MDA-MB-231 cells after 16 hrs by Hoechst 33342 staining based fluorescence assay
Procedure, shortened: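 Fixation in 3.7% formaldehyde, 0.1% Triton X permeabilization, anti-pRb primary with Dylight 549 secondary; nuclei counterstained with Hoechst 33342; high-content imaging on ArrayScan reader.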

Row | IC50 [µM] | SMILES
23 | 15 | CC1CCC(NC2CCCc3c2[nH]c2ccccc32)C1 (stereo not drawn)
